{"source": "ChEMBL document CHEMBL4007420", "about": "“Structural Optimization and Pharmacological Evaluation of Inhibitors Targeting Dual-Specificity Tyrosine Phosphorylation-Regulated Kinases (DYRK) and CDC-like kinases (CLK) in Glioblastoma” (J Med Chem, 2017)", "key": {"[1]": {"biological_target": "T1, Dual specificity tyrosine-phosphorylation-regulated kinase 1A (Homo sapiens, UniProt Q13627)", "experiment": "Inhibition of DYRK1A in human U251 cell lysate assessed as EGF induced EGFR degradation at 2.5 uM by measuring basal EGFR half life in presence of cycloheximide by Western blot analysis (reference value: 25.6 +/- 7.6 min)", "summary_of_the_method": "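U251 cells were pretreated with 2.5 µM compound or DMSO for 4 h, then given cycloheximide (30 µg/mL, 1 h). EGF (100 ng/mL) was added for 0–120 min. EGFR was detected by Western blot, normalized to β-actin and expressed as % of 0 min. Half-life came from non-linear regression, as mean ± SEM of 3 independent experiments.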"}, "[2]": {"biological_target": "T2, Dual specificity protein kinase CLK1 (Homo sapiens, UniProt P49759)", "experiment": "Stabilization of CLK1 in human U251 cell lysate at 10 uM preincubated for 1 hr followed by incubation at 40 to 70 degreeC for 3 mins by cellular thermal shift assay"}, "[3]": {"system": "U-251", "experiment": "Antiinvasive activity in human U251 cells assessed as velocity of invasion at 10 uM measured up to 20 hrs by matrigel assay (reference value: 1151 to 1710 micrometer/hr)", "assay_type": "functional"}, "[4]": {"biological_target": "T3, Dual specificity tyrosine-phosphorylation-regulated kinase 2 (Homo sapiens, UniProt Q92630)", "T3 sequence (Q92630 whole entry)": "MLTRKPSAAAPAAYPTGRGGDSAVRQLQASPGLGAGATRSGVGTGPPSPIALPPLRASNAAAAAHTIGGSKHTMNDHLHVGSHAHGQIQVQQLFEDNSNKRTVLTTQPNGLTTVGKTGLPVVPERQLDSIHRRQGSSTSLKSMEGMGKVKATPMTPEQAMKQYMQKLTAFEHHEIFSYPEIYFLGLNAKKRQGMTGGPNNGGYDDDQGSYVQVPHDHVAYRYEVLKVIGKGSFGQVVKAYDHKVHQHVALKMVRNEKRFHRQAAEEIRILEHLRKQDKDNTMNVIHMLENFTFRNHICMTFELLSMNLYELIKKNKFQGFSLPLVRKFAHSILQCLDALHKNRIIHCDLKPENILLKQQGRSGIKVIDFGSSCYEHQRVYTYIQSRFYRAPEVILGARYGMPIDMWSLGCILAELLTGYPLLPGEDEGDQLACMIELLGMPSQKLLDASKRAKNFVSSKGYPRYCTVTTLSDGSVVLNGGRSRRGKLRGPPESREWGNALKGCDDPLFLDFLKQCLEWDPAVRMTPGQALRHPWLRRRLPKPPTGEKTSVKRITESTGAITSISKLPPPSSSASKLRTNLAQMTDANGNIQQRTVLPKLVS", "experiment": "Inhibition of DYRK2 (unknown origin) using woodtide as substrate after 40 mins in presence of [gamma-33P]ATP by microbeta scintillation counting"}, "[5]": {"system": "RN1", "experiment": "(§1) Anticlonogenic activity against patient-derived RN1 cells after 10 to 12 days by toluidine blue staining based assay", "assay_type": "functional, cell-based", "details": "Homo sapiens", "summary_of_the_method": "(§2)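 Cells were exposed to compound for 10 days, then colonies were fixed, stained with Toluidine Blue and counted. […] Values are mean ± SEM of 3 independent experiments, each in duplicate, with one-way ANOVA and Dunnett's test against vehicle.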"}, "[6]": {"experiment": "as §1", "assay_type": "functional, cell-based, Homo sapiens", "summary_of_the_method": "as §2"}, "[7]": {"system": "A 172", "experiment": "Antiinvasive activity in human A172 cells measured up to 20 hrs by matrigel assay", "assay_type": "functional, cell-based"}, "[8]": {"system": "U-251", "experiment": "Antimigratory activity in human U251 cells assessed as velocity of migration at 10 uM measured up to 20 hrs by wound scratch assay (reference value: 2159 to 2653 micrometer/hr)", "assay_type": "functional", "summary_of_the_method": "(§3)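 Wound-healing migration assay: cell movement across the wound is measured as velocity (µm/h). Compounds were tested at 0, 1.0, 5.0 and 10.0 µM. Values are mean ± SEM of 3 independent experiments.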"}, "[9]": {"experiment": "Cytotoxicity against patient-derived WK1 cells assessed as reduction in cell viability after 5 days by Alamar blue assay", "assay_type": "functional, cell-based", "details": "Homo sapiens, WK1, 120 h", "summary_of_the_method": "(§4)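 The patient-derived glioblastoma lines were grown as stem cells under defined conditions to keep the phenotype and genotype of the resected tumours. Viability after treatment was read with Alamar blue.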"}, "[10]": {"system": "U-251", "experiment": "Antiinvasive activity in human U251 cells assessed as velocity of invasion at 5 uM measured up to 20 hrs by matrigel assay (reference value: 1151 to 1710 micrometer/hr)", "assay_type": "functional"}, "[11]": {"biological_target": "T2, Dual specificity protein kinase CLK1", "experiment": "Inhibition of CLK1 (unknown origin) using KKGRSRSRSRSRSR as substrate after 40 mins in presence of [gamma-33P]ATP by microbeta scintillation counting", "summary_of_the_method": "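CLK1 was assayed with RS peptide substrate at 100 µM ATP.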"}, "[12]": {"biological_target": "T1, Dual specificity tyrosine-phosphorylation-regulated kinase 1A", "experiment": "Stabilization of DYRK1A in human U251 cell lysate at 10 uM preincubated for 1 hr followed by incubation at 40 to 70 degreeC for 3 mins by cellular thermal shift assay"}, "[13]": {"biological_target": "T4, Dual specificity tyrosine-phosphorylation-regulated kinase 1B (Homo sapiens, UniProt Q9Y463)", "experiment": "Stabilization of DYRK1B in human U251 cell lysate at 10 uM preincubated for 1 hr followed by incubation at 40 to 70 degreeC for 3 mins by cellular thermal shift assay"}, "[14]": {"experiment": "Antimigratory activity in patient-derived RN1 cells assessed as velocity of migration at 10 uM measured up to 20 hrs by wound scratch assay (reference value: 937 to 1174 micrometer/hr)", "assay_type": "functional, Homo sapiens", "summary_of_the_method": "as §3"}, "[15]": {"system": "A 172", "experiment": "Antimigratory activity in human A172 cells assessed as velocity of migration at 1 uM measured up to 20 hrs by wound scratch assay (reference value: 2650 to 3123 micrometer/hr)", "assay_type": "functional", "summary_of_the_method": "as §3"}, "[16]": {"experiment": "Cytotoxicity against patient-derived RN1 cells assessed as reduction in cell viability after 3 days by Alamar blue assay", "assay_type": "functional, cell-based", "details": "Homo sapiens, RN1, 72 h", "summary_of_the_method": "as §4"}, "[17]": {"species_on_record": "Homo sapiens", "experiment": "Inhibition of tubulin (unknown origin) polymerization"}, "[18]": {"system": "U-251", "experiment": "Antimigratory activity in human U251 cells at 5 uM measured up to 20 hrs by wound scratch assay", "assay_type": "functional", "details": "U-251, 20 h", "summary_of_the_method": "as §3"}, "[19]": {"biological_target": "T4, Dual specificity tyrosine-phosphorylation-regulated kinase 1B", "experiment": "Inhibition of DYRK1B (unknown origin) using woodtide as substrate after 40 mins in presence of [gamma-33P]ATP by microbeta scintillation counting"}, "[20]": {"system": "A 172", "experiment": "Antimigratory activity in human A172 cells at 5 uM measured up to 20 hrs by wound scratch assay", "assay_type": "functional", "details": "A 172, 20 h", "summary_of_the_method": "as §3"}, "[21]": {"system": "A 172", "experiment": "Antiinvasive activity in human A172 cells assessed as velocity of invasion at 1 uM measured up to 20 hrs by matrigel assay (reference value: 2659 to 3047 micrometer/hr)", "assay_type": "functional"}, "[22]": {"experiment": "Cytotoxicity against patient-derived JK2 cells assessed as reduction in cell viability after 3 days by Alamar blue assay", "assay_type": "functional, cell-based", "details": "Homo sapiens, JK2, 72 h", "summary_of_the_method": "as §4"}, "[23]": {"experiment": "Antimigratory activity in patient-derived RN1 cells assessed as velocity of migration at 1 uM measured up to 20 hrs by wound scratch assay (reference value: 937 to 1174 micrometer/hr)", "assay_type": "functional, Homo sapiens", "summary_of_the_method": "as §3"}, "[24]": {"system": "A 172", "experiment": "Antimigratory activity in human A172 cells assessed as velocity of migration at 10 uM measured up to 20 hrs by wound scratch assay (reference value: 2650 to 3123 micrometer/hr)", "assay_type": "functional", "summary_of_the_method": "as §3"}, "[25]": {"biological_target": "T1, Dual specificity tyrosine-phosphorylation-regulated kinase 1A", "experiment": "Inhibition of DYRK1A (unknown origin) using woodtide as substrate after 10 mins in presence of [gamma-33P]ATP by microbeta scintillation counting"}}, "note": "Calls of active or inactive are those of the source. The calls are words filed in the database; no cut-off is given here.", "data": [{"molecule": "Nc1ccc(-c2cnc3[nH]cc(-c4ccc(O)cc4)c3c2)cc1", "values": [{"measurement": "T1/2", "setting": "[1]", "value": 11.3, "unit": "min"}, {"measurement": "Activity", "setting": "[2]", "value": "Active"}, {"measurement": "Activity", "setting": "[3]", "value": -149, "unit": "um/hr"}, {"measurement": "IC50", "setting": "[4]", "value": 567, "unit": "nM"}, {"measurement": "Activity", "setting": "[5]", "value": "Dose-dependent effect"}, {"measurement": "EC50", "setting": "[6]", "value": 800, "unit": "nM"}, {"measurement": "inhibition", "setting": "[7]", "value": "Dose-dependent effect"}, {"measurement": "Activity", "setting": "[8]", "value": 129, "unit": "um/hr"}, {"measurement": "EC50", "setting": "[9]", "value": 900, "unit": "nM"}, {"measurement": "Activity", "setting": "[10]", "value": 234, "unit": "um/hr"}, {"measurement": "IC50", "setting": "[11]", "value": 34, "unit": "nM"}, {"measurement": "Activity", "setting": "[12]", "value": "Active"}, {"measurement": "Activity", "setting": "[13]", "value": "Active"}, {"measurement": "Activity", "setting": "[14]", "value": 208, "unit": "um/hr"}, {"measurement": "Activity", "setting": "[15]", "value": 2828, "unit": "um/hr"}, {"measurement": "EC50", "setting": "[16]", "value": 1100, "unit": "nM"}, {"measurement": "inhibition", "setting": "[17]", "value": "inactive"}, {"measurement": "inhibition at 5 µM", "setting": "[18]", "value": "> 75", "unit": "%"}, {"measurement": "IC50", "setting": "[19]", "value": 32, "unit": "nM"}, {"measurement": "inhibition at 5 µM", "setting": "[20]", "value": "> 75", "unit": "%"}, {"measurement": "Activity", "setting": "[21]", "value": 2675, "unit": "um/hr"}, {"measurement": "EC50", "setting": "[22]", "value": 8000, "unit": "nM"}, {"measurement": "Activity", "setting": "[23]", "value": 355, "unit": "um/hr"}, {"measurement": "Activity", "setting": "[24]", "value": 131, "unit": "um/hr"}, {"measurement": "IC50", "setting": "[25]", "value": 43, "unit": "nM"}]}]}
